From ChEMBL document CHEMBL2417498, “Design and synthesis of 6,7-methylenedioxy-4-substituted phenylquinolin-2(1H)-one derivatives as novel anticancer agents that induce apoptosis with cell cycle arrest at G2/M phase” (Bioorg Med Chem, 2013)
Calls of active or inactive are those of the source. The calls are words filed in the database; no cut-off is given here.

Experiments:
[1] = Cell cycle arrest in human H460 cells assessed as accumulation at S phase at 2.5 uM after 24 hrs by propidium iodide staining-based FACS analysis (reference value: 43.08%); type: functional; settings: NCI-H460
Method in brief: (§1)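 H460 cells treated 24 h with 1.0, 2.5 or 5.0 µM; washed in PBS, fixed overnight in 70% ice-cold ethanol at −20 °C, stained 30 min in the dark with 0.1% Triton X-100, 0.2 mg/mL RNase and 20 µg/mL propidium iodide; DNA content by flow cytometry, phase distribution from histogram modelling.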

[2] = Cell cycle arrest in human H460 cells assessed as accumulation at G2/M phase at 1 uM after 24 hrs by propidium iodide staining-based FACS analysis (reference value: 10.73%); type: functional; settings: NCI-H460; method in brief: as §1
[3] = system: HL-60; assay: Cell cycle arrest in human HL60 cells assessed as accumulation at G2/M phase at 0.5 uM after 24 hrs by propidium iodide staining-based FACS analysis (reference value: 10.51%); type: functional
[4] = system: HL-60; assay: Cell cycle arrest in human HL60 cells assessed as accumulation at S phase at 0.25 uM after 24 hrs by propidium iodide staining-based FACS analysis (reference value: 49.69%); type: functional
[5] = system: COLO 205; assay: Cytotoxicity against human COLO205 cells after 48 hrs by MTT assay; type: functional, cell-based; settings: COLO 205, 48 h
Method in brief: (§2)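 Log-phase tumour cells grown in RPMI-1640 with 10% FBS, penicillin/streptomycin and 1% L-glutamine at 37 °C, 5% CO2. Cells treated with vehicle or a range of concentrations for 48 h. Growth measured by MTT reduction, absorbance at 570 nm. IC50 is the concentration giving 50% proliferation inhibition, from 3 independent experiments.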

[6] = system: HL-60; assay: Cell cycle arrest in human HL60 cells assessed as accumulation at sub G1 phase at 0.5 uM after 24 hrs by propidium iodide staining-based FACS analysis (reference value: 0.35%); type: functional
[7] = system: NCI-H460; assay: Induction of apoptosis in human H460 cells assessed as caspase3 cleavage at 1 to 5 uM by Western blot analysis; type: functional, cell-based
Method in brief: (§3)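 H460 cells exposed 24 h at the indicated concentrations; lysates cleared at 12,000 g, protein quantified by Bradford, resolved on 10% SDS-polyacrylamide gels, blotted to nitrocellulose and detected by chemiluminescence.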

[8] = Cytotoxicity against human H460 cells after 48 hrs by MTT assay; type: functional, cell-based; settings: NCI-H460, 48 h; method in brief: as §2
[9] = Cell cycle arrest in human H460 cells assessed as accumulation at G0/G1 phase at 5 uM after 24 hrs by propidium iodide staining-based FACS analysis (reference value: 46.19%); type: functional; settings: NCI-H460; method in brief: as §1
[10] = system: NCI-H460; assay: Induction of apoptosis in human H460 cells assessed as appearance of apoptotic bodies at 1 to 5 uM after 24 hrs by Hoechst 33258 staining-based microscopy; type: functional, cell-based
Method in brief: (§4)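 H460 plated at 5×10⁴ cells/well and incubated 24 h with 1.0, 2.5 or 5.0 µM; stained with 5 µg/mL Hoechst 33258 for 10 min, washed twice in PBS, fixed in 4% paraformaldehyde 10 min at 25 °C; nuclei scored for chromatin condensation, fragmentation and apoptotic bodies by fluorescence microscopy; 0.1% DMSO control.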

[11] = system: HL-60; assay: Cell cycle arrest in human HL60 cells assessed as accumulation at sub G1 phase at 1.0 uM after 24 hrs by propidium iodide staining-based FACS analysis (reference value: 0.35%); type: functional
[12] = system: HL-60; assay: Cell cycle arrest in human HL60 cells assessed as accumulation at G0/G1 phase at 1 uM after 24 hrs by propidium iodide staining-based FACS analysis (reference value: 39.80%); type: functional
[13] = Cell cycle arrest in human H460 cells assessed as accumulation at S phase at 1 uM after 24 hrs by propidium iodide staining-based FACS analysis (reference value: 43.08%); type: functional; settings: NCI-H460; method in brief: as §1
[14] = Cell cycle arrest in human H460 cells assessed as accumulation at sub G1 phase at 5 uM after 24 hrs by propidium iodide staining-based FACS analysis (reference value: 3.07%); type: functional; settings: NCI-H460; method in brief: as §1
[15] = system: HL-60; assay: Cell cycle arrest in human HL60 cells assessed as accumulation at G2/M phase at 0.25 uM after 24 hrs by propidium iodide staining-based FACS analysis (reference value: 10.51%); type: functional
[16] = system: HL-60; assay: Cell cycle arrest in human HL60 cells assessed as accumulation at S phase at 0.5 uM after 24 hrs by propidium iodide staining-based FACS analysis (reference value: 49.69%); type: functional
[17] = system: HL-60; assay: Cell cycle arrest in human HL60 cells assessed as accumulation at S phase at 1 uM after 24 hrs by propidium iodide staining-based FACS analysis (reference value: 49.69%); type: functional
[18] = system: NCI-H460; assay: Induction of apoptosis in human H460 cells assessed as chromatin condensation at 1 to 5 uM after 24 hrs by Hoechst 33258 staining-based microscopy; type: functional, cell-based; method in brief: as §4
[19] = system: Detroit 551; assay: Cytotoxicity against human Detroit 551 cells after 48 hrs by MTT assay; type: cell-based; settings: Detroit 551, 48 h
Method in brief: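 Detroit 551 normal skin cells and Hep 3B hepatoma cells grown in DMEM with 10% FBS, penicillin/streptomycin and 1% L-glutamine at 37 °C, 5% CO2. Log-phase cells treated with vehicle or a range of concentrations for 48 h. MTT reduction read at 570 nm. IC50 (50% proliferation inhibition) taken from 3 independent experiments.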

[20] = Cell cycle arrest in human H460 cells assessed as accumulation at G2/M phase at 2.5 uM after 24 hrs by propidium iodide staining-based FACS analysis (reference value: 10.73%); type: functional; settings: NCI-H460; method in brief: as §1
[21] = system: MCF7; assay: Cytotoxicity against human MCF7 cells after 48 hrs by MTT assay; type: functional, cell-based; settings: MCF7, 48 h; method in brief: as §2
[22] = system: HL-60; assay: Induction of apoptosis in human HL60 cells assessed as caspase3 cleavage at 0.25 to 1 uM by Western blot analysis; type: functional, cell-based
Method in brief: (§5)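 HL-60 cells treated 24 h at the indicated concentrations, harvested, lysed (30 min on ice, 12,000 g spin), protein by Bradford; samples run on 10% SDS-PAGE, transferred to nitrocellulose, immunodetected by chemiluminescence.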

[23] = system: HL-60; assay: Cell cycle arrest in human HL60 cells assessed as accumulation at G0/G1 phase at 0.5 uM after 24 hrs by propidium iodide staining-based FACS analysis (reference value: 39.80%); type: functional
[24] = system: HL-60; assay: Induction of apoptosis in human HL60 cells assessed as appearance of nuclear fragmentation at 0.25 to 1 uM after 24 hrs by Hoechst 33258 staining-based microscopy; type: functional, cell-based
Method in brief: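 HL-60 seeded at 1×10⁵ cells/well, treated 24 h with 0.25, 0.5 or 1.0 µM; nuclei stained 10 min with 5 µg/mL Hoechst 33258, PBS-washed twice, fixed 10 min in 4% PFA at 25 °C; apoptotic morphology imaged by fluorescence microscopy against 0.1% DMSO-treated cells.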

[25] = system: HL-60; assay: Decrease in cyclin B1 expression in human HL60 cells at 0.25 to 1 uM after 24 hrs by Western blot analysis; type: functional, cell-based; method in brief: as §5
[26] = system: NCI-H460; assay: Increase in CDK1 expression in human H460 cells after 24 hrs by Western blot analysis; type: functional, cell-based; method in brief: as §3
[27] = system: HL-60; assay: Decrease in CDK1 expression in human HL60 cells after 24 hrs by Western blot analysis; type: functional, cell-based; method in brief: as §5
[28] = Cell cycle arrest in human H460 cells assessed as accumulation at sub G1 phase at 1 uM after 24 hrs by propidium iodide staining-based FACS analysis (reference value: 3.07%); type: functional; settings: NCI-H460; method in brief: as §1

`COc1ccc(-c2cc(=O)[nH]c3cc4c(cc23)OCO4)c(OC)c1` showed an Activity [1] of 18.8%, an Activity [2] of 54.4% and an Activity [3] of 25.02%. For the same molecule, the Activity [4] was 46.76%, the IC50 [5] was 7.4 µM and the Activity [6] was 27.86%. For the same molecule, the Activity [7] was “Active”, the IC50 [8] was 0.9 µM and the Activity [9] was 9.37%. The Activity [10] was “Active”, the Activity [11] was 19.65% and the Activity [12] was 12.46%. For the same molecule, the Activity [13] was 44.1%, the Activity [14] was 11.2% and the Activity [15] was 11.87%. The Activity [16] was 30.16%, the Activity [17] was 46.99% and the Activity [18] was “Active”. For the same molecule, the IC50 [19] was greater than 25 µM, the Activity [20] was 71.6% and the IC50 [21] was 6 µM. For the same molecule, the Activity [22] was “Active”, the Activity [23] was 44.82% and the Activity [24] was “Active”. The Activity [25] was “Active”, the Activity [26] was “Dose-dependent effect” and the Activity [27] was “Dose-dependent effect”. For the same molecule, the Activity [28] was 10.8%.
